# Most compounds without a hit are left out; they make up all but 3.5% or so of the library.
# TCR-CD3 inh – inhibitors of human TCR-CD3 interaction | TAMRA-labeled TCR probe fluorescence, biochemical | inhibition, % at 9.4 µM | 0.37% of 360,000 active | AID 651800;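 note: recombinant mutant TCR 2C K166C tagged with TAMRA read by polarization; 0% = receptor in buffer alone and 100% = receptor with positive control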
# PRMT1 FP inh – inhibitors of human PRMT1 | Q99873 | recombinant PRMT1, activity-based probe fluorescence polarization | inhibition, % at 2.79 µM | 1.3% of 370,000 active | AID 652257;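 active = inhibition above about 21% made by adding two undisclosed values, limit read from the data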
# HTRA1 inhibitor – blocks human HTRA1 serine peptidase; inhibition, % at 5.96 µM; AID 504803; 0.5% of 340,000 active; recombinant HTRA1, FP-rhodamine activity-based probe, fluorescence polarization; in the data active = inhibition above about 36%;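 note: 0% = enzyme with DMSO and 100% = wells lacking enzyme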
# rCAG RNA binder – r(CAG) repeat RNA binding; TO-PRO-1 dye displacement fluorescence; inhibition, % at 3 µM; 1.3% of 370,000 active; AID 651821;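 active = inhibition above the plate cutoff, the mean of all test compounds on that plate plus 3 SD, cut at about 35% in these data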;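 note: 0% = DMSO alone and 100% = 100 µM mitoxantrone as full dye displacement; higher means more dye released from RNA so lower well fluorescence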
# SIAE inh – blocks human sialic acid acetylesterase. Q9HAT2. 0.69% of 370,000 active. AID 1053197. inhibition, % at 9.66 µM. SIAE FP-Rh probe binding, fluorescence polarization;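 active = inhibition above a cutoff: mean of compounds within the control limits plus 3 SD of those, cut at about 17% in these data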;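 note: 0% = plate median of compound wells and 100% = probe without SIAE protein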
# mABHD4 FP – inhibitors of mouse ABHD4; 0.54% of 370,000 active; purified mABHD4, FP-Rh probe fluorescence polarization; inhibition, % at 8.92 µM; Q8VD66;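 active = inhibition exceeding the mean over every tested compound plus 3 SD, cut at about 30% in these data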;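 note: 0% = plate median of compound wells and 100% = S159A mutant with DMSO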
# Target sequence (Q8VD66 whole entry, looked up): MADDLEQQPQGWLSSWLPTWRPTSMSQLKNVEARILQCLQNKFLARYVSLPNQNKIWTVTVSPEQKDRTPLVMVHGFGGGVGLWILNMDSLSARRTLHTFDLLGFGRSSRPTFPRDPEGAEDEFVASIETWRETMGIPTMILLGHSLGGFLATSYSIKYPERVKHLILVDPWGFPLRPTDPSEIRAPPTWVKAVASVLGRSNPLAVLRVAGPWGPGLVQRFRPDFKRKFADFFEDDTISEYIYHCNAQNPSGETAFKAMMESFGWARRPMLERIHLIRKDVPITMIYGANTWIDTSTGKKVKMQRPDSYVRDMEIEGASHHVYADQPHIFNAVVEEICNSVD
#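 Material: mouse ABHD4 enzyme, wild type; Benchmarks: S159A mutant high control, sample median low control; Buffer or medium: HEPES pH 7.0, NaCl, Pluronic buffer; Signal: fluorescence polarization; Read-out: percent inhibition of probe binding, normalized to plate controls; Timing: pre-incubation 45 min, probe exposure 60 min, at 25 °C; Dosing: 8.92 µM, single dose.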
# BSA probe FL – interferes with TAMRA-BSA probe, flagging TCR-CD3 hits; shares compounds with TCR-CD3 inh; TAMRA-labeled BSA probe fluorescence counterscreen; inhibition, % at 9.4 µM; 10% of 1,200 active; in the data active = inhibition above about 23%;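 note: 0% = buffer low control and 100% = reference high control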
# TCR-CD3 conf – TCR-CD3 interaction inhibition, confirmation. shares compounds with TCR-CD3 inh. TAMRA-labeled TCR probe fluorescence binding assay. inhibition, % at 9.4 µM. 48% of 1,200 active. AID 652036
# rCAG binder conf – r(CAG) RNA repeat binding, confirmation; shares compounds with rCAG RNA binder; TO-PRO-1 dye displacement fluorescence; inhibition, % at 3 µM; 70% of 4,300 active; AID 652065;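 active = inhibition above a per-plate cutoff, the mean inhibition of sample wells plus 3 SD, cut at about 35% in these data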;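 note: loss of TO-PRO-1 fluorescence as compound displaces dye from 1x1 AA loop RNA; 0% = DMSO only wells and 100% = 100 µM mitoxantrone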
# DNA CAG counter – disrupts DNA CAG TO-PRO-1 complex, flagging rCAG hits | AID 652068 | shares compounds with rCAG RNA binder | inhibition, % at 3 µM | d(CAG) DNA oligo TO-PRO-1 dye displacement, fluorescence | 94% of 4,300 active;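 active = inhibition above its plate's cutoff, the mean test-well inhibition plus 3 SD, cut at about 4.8% in these data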;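 note: 0% = DNA dye mix with DMSO and 100% = 100 µM mitoxantrone; hits displace the dye from DNA and so lower well fluorescence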
# PRMT1 confirm – PRMT1 (human) inhibition, FP confirmation. shares compounds with PRMT1 FP inh. recombinant His-PRMT1, activity-based probe fluorescence polarization. inhibition, % at 2.79 µM. 42% of 3,300 active;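 active = mean inhibition across replicates above the hit cutoff derived for the earlier primary screen, cut at about 22% in these data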
# ABHD4 confirm – ABHD4 (mouse) inhibition, FP confirmation | shares compounds with mABHD4 FP | purified mABHD4, FP-Rh probe fluorescence polarization | inhibition, % at 8.92 µM | 55% of 1,800 active | AID 720658;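 active = mean inhibition across replicates above the hit cutoff set in the primary screen, cut at about 30% in these data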;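 note: 0% = wild-type ABHD4 with DMSO and 100% = catalytically dead S159A mutant with DMSO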
# SIAE confirm – human SIAE inhibition, confirmation; shares compounds with SIAE inh; SIAE FP-Rh activity-based probe, fluorescence polarization; inhibition, % at 9.66 µM; 13% of 2,300 active;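 active = mean inhibition of the replicates above the hit cutoff set in the primary screen, cut at about 17% in these data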;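 note: 0% = SIAE with DMSO and probe and 100% = probe without SIAE; inhibitors lower polarization as more probe stays unbound to SIAE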
# * marks the source's active call; other numbers are inactive results; . = no result given. Cut-off read from the data, not from the text of the source, unless noted: active = inhibition above about 19%; inactive = the rest.
SMILES,TCR-CD3 inh,PRMT1 FP inh,HTRA1 inhibitor,rCAG RNA binder,SIAE inh,mABHD4 FP,BSA probe FL,TCR-CD3 conf,ABHD4 confirm,others
COC(=O)c1ccc2c(c1)SC1=C(CCCC1=O)N2,36.9*,25.0*,28.0,-11.8,19.4*,35.0*,76.3*,57.4*,32.1*,SIAE confirm=22.8*
FC(F)(F)c1ccccc1Cc1c(-c2ccccc2)nc2ccc(Cl)cn12,-2.6,2.0,.,16.9,-2.0,18.1,.,.,.,
CC(C)(C)CSc1nnc(-c2cccnc2)n1Cc1ccccc1,.,-2.9,.,-2.1,6.5,-0.8,.,.,.,
CC(=O)OCCNc1cc(N2CCN(C)CC2)c2noc3c2c1C(=O)c1ccccc1-3,23.8*,3.1,25.2,7.4,16.1,32.5*,11.3,11.0,0.7,
C[n+]1cc2c3c(ccc2c2ccc4cc5c(cc4c21)OCO5)OCO3,20.3*,61.4*,.,26.3,19.0*,68.1*,19.4,23.7*,70.7*,PRMT1 confirm=85.4*
O=C(O)c1ccccc1C1=Nc2ccc(O)cc2Oc2cc(O)ccc21,34.1*,47.5*,17.0,-141.0,13.5,30.2*,57.4*,46.5*,61.2*,PRMT1 confirm=65.4*
CCOC(=O)c1c(C)[nH]c(C(=O)COC(=O)c2cnccn2)c1C,38.2*,-141.9,-0.4,6.7,20.1*,21.4,-1.3,6.2,.,SIAE confirm=-0.9
COC(=O)[C@]12C[C@H](CC(=O)NCc3ccccc3)C(=O)N(Cc3cccc4ccccc34)C1=C[C@H](C1CCCC1)O[C@@H]2C,.,-4.8,.,8.2,-2.0,12.4,.,.,.,
Cc1ccc(C(=O)NN2C(=O)/C(=C/c3cn(C)c4ccccc34)SC2=S)cc1,-3.4,7.3,-3.2,0.1,-0.9,-1.2,.,.,.,
Oc1cccc(CN2CCOCC2)c1O,26.9*,32.6*,27.2,40.9*,3.5,41.9*,0.1,10.4,6.2,rCAG binder conf=3.4;DNA CAG counter=0.4;PRMT1 confirm=9.5
Oc1ccc(/C=N/n2c(COc3ccccc3)n[nH]c2=S)cc1O,31.8*,2.6,24.6,3.1,1.9,35.9*,-14.3,21.9*,23.4,
Cc1cc(NS(=O)(=O)c2ccc(NC(=O)COc3ccc(Cl)cc3)cc2)no1,-1.1,3.8,-13.6,19.4,-7.5,-12.2,.,.,.,
COc1ccc(C2CC(c3ccccc3)=NN2c2ccc(C(N)=O)cc2)cc1 (stereo not drawn),0.5,4.2,2.3,5.7,7.7,7.3,.,.,.,
COc1ccc2c(n1)Sc1nc3ccccc3nc1N2,48.3*,78.5*,2.8,4.7,9.4,31.7*,-3.1,1.4,9.8,PRMT1 confirm=20.0
O=C(CCc1ccccc1-c1ccccc1CCNC(=O)c1cccc(F)c1)NCc1ccccc1,.,-1.5,.,8.0,1.4,0.6,.,.,.,
CNc1ccccc1,0.8,-0.9,-0.9,0.3,-0.2,3.6,.,.,.,
CN(c1ccccc1)S(=O)(=O)c1ccc(NC(=O)CC(=O)c2ccccc2)cc1,56.2*,0.4,-20.4,17.9,-68.8,32.4*,6.8,5.0,-73.5,
CC(C)N1CCc2c(sc(N)c2C#N)C1,6.3,2.5,1.9,-7.3,-1.7,-2.6,.,.,.,
O=C(c1cc(C2CC2)on1)N(C1CCCCC1)C1CCOCC1,.,3.3,.,-0.2,-5.2,-2.7,.,.,.,
NC(=O)c1sc2nc3c(c(-c4ccco4)c2c1N)CCC3,19.4*,46.9*,26.1,42.5*,2.9,30.1*,4.0,3.2,8.2,rCAG binder conf=4.3;DNA CAG counter=4.3;PRMT1 confirm=3.5

# Source: PubChem BioAssay (The Scripps Research Institute Molecular Screening Center)
